The values below come from ChEMBL document CHEMBL1121927, “Adriamycin analogues. Novel anomeric ribofuranoside analogues of daunorubicin” (1982).

One assay concerns CCRF-CEM. The experiment in a line: Inhibitory activity of compound against CCRF-CEM cells,a lymphoblastic leukemic of human origin propagated in suspension culture. Format: functional. As to conditions: read-out: ID50 (the source's name).
Assay [1] has as its system L1210. The experiment in a line: Increase in life span of treated animals relative to untreated controls expressed in murine L1210 leukemia at a dose of 70 mg/kg x4 after ip injection. Format: functional. As to conditions: Mus musculus, route intraperitoneal. The method in brief: (§1)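 Mice implanted ip with 10⁵ L1210 leukemia cells on day 0. Treatment given ip once daily on days 1-4. Read-out is % ILS, the increase in life span of treated animals relative to untreated controls.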

The test system of another assay is Nucleic Acid. The experiment in a line: Compound was tested for the extent of DNA binding in calf thymus at pH 7 TRIS buffer. Type of assay: nucleic-acid assay. As to conditions: Bos taurus. Summed up:
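Spectral shift method with calf thymus DNA in Tris buffer, pH 7.0, at a drug/DNA molar ratio of 0.1. Binding extent is taken as the ratio of the absorbance of the drug–DNA mixture to that of drug alone at 480 nm.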

The test system of assay [2] is L1210. The experiment in a line: Increase in life span of treated animals relative to untreated controls expressed in murine L1210 leukemia at a dose of 15 mg/kg x4 after ip injection. Type of assay: functional. To be noted: Mus musculus, route intraperitoneal. Summed up:
as §1

For assay [3], the system named is L1210. The assay is described as follows: Increase in life span of treated animals relative to untreated controls expressed in murine L1210 leukemia at a dose of 50.6 mg/kg x4 after ip injection. Type of assay: functional. As to conditions: Mus musculus, route intraperitoneal. Summed up:
as §1

Assay [4] relates to L1210. The assay is described as follows: Increase in life span of treated animals relative to untreated controls expressed in murine L1210 leukemia at a dose of 90 mg/kg x4 after ip injection. Type of assay: functional. As to conditions: Mus musculus, route intraperitoneal. Summed up: as §1
For assay [5], the system named is L1210. The assay is described as follows: Increase in life span of treated animals relative to untreated controls expressed in murine L1210 leukemia at a dose of 4 mg/kg x4 after ip injection. Type of assay: functional. As to conditions: Mus musculus, route intraperitoneal. The method in brief: as §1
Assay [6] has as its system L1210. The experiment in a line: Increase in life span of treated animals relative to untreated controls expressed in murine L1210 leukemia at a dose of 50 mg/kg x4 after ip injection; curative. Format: functional, organism-based. On the set-up: dose 50 mg/kg. To be noted: Mus musculus.
Assay [7] relates to L1210. The assay is described as follows: Increase in life span of treated animals relative to untreated controls expressed in murine L1210 leukemia at a dose of 45 mg/kg x4 after ip injection. Format: functional. As to conditions: Mus musculus, route intraperitoneal. Summed up: as §1

Turning to `COc1cccc2c1C(=O)c1c(O)c3c(c(O)c1C2=O)C[C@@](O)(C(C)=O)C[C@@H]3O[C@@H]1O[C@H](C)[C@@H](NC(=O)C(F)(F)F)[C@H]1O`, the IC50 in the assay on CCRF-CEM worked out at 1080 nM. Moreover, the ILS – broadly, the gain in survival time of treated over control animals, in per cent – at 70 mg/kg in the assay on L1210 [1] amounted to 66%.
In the assay on Nucleic Acid, `COc1cccc2c1C(=O)c1c(O)c3c(c(O)c1C2=O)C[C@@](O)(C(C)=O)C[C@@H]3O[C@H]1O[C@H](C)[C@@H](N)[C@H]1O` registered an Extent of DNA binding of 0.8. For the same compound, in the assay on CCRF-CEM, the IC50 is 280 nM. Further, in the assay on L1210 [2], the ILS at 15 mg/kg amounted to 22%.
As for `COc1cccc2c1C(=O)c1c(O)c3c(c(O)c1C2=O)C[C@@](O)(C(C)=O)C[C@@H]3O[C@@H]1O[C@H](C)[C@@H](N)[C@H]1O`, in the assay on Nucleic Acid, the Extent of DNA binding was 0.86. The IC50 with CCRF-CEM was 210 nM. Further, in the assay on L1210 [3], the increase in lifespan (ILS) at 50.6 mg/kg was 55%.
Regarding `COc1cccc2c1C(=O)c1c(O)c3c(c(O)c1C2=O)C[C@@](O)(C(C)=O)C[C@@H]3O[C@@H]1O[C@H](CO)[C@@H](O)[C@H](O)[C@H]1N`, in the assay on Nucleic Acid, the Extent of DNA binding came out at 0.82. In addition, the IC50 in the assay with CCRF-CEM was determined as 3040 nM. Further, the ILS at 90 mg/kg in the assay with L1210 [4] is 60%.
As to `COc1cccc2c1C(=O)c1c(O)c3c(c(O)c1C2=O)C[C@@](O)(C(=O)CO)C[C@@H]3O[C@H]1C[C@H](N)[C@H](O)[C@H](C)O1` [DOXORUBICIN], the ILS at 4 mg/kg with L1210 [5] was 66%. Further, the Extent of DNA binding in the assay with Nucleic Acid was determined as 0.62. Also, in the assay with CCRF-CEM, the IC50 came out at 66 nM.
As for `CCCCC(=O)OCC(=O)[C@]1(O)Cc2c(O)c3c(c(O)c2[C@@H](OC2CC(NC(=O)C(F)(F)F)C(O)C(C)O2)C1)C(=O)c1c(OC)cccc1C3=O` (some centres undefined), in the assay with Nucleic Acid, the Extent of DNA binding was 0.96. Besides, the increase in life span (ILS) entry in the assay with L1210 [6] is on record as “Curative”. For the same compound, the IC50 in the assay on CCRF-CEM came to 240 nM.
Regarding `COc1cccc2c1C(=O)c1c(O)c3c(c(O)c1C2=O)C[C@@](O)(C(C)=O)C[C@@H]3O[C@H]1O[C@H](C)[C@@H](NC(=O)C(F)(F)F)[C@H]1O`, in the assay with CCRF-CEM, the IC50 was determined as 890 nM. Further, in the assay on L1210 [7], the increase in life span (ILS) at 45 mg/kg is 55%.
